According to ChEMBL document CHEMBL1141626, “Thiosemicarbazones active against Clostridium difficile” (2008):
Converted amounts (≈) assume the structure as drawn. The source made the active and inactive calls. The rule behind the calls is not given here.

Key:
Staphylococcus aureus [1] = assay: Antimicrobial activity against methicillin-resistant Staphylococcus aureus A1 after 24 hrs; format: functional
Outline: (§1)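 MIC by dilution in nutrient broth. Anaerobic organisms were incubated in an anaerobic cabinet. Controls were the same organisms incubated without test compound.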

Cutibacterium acnes [2] = assay: Antimicrobial activity against Propionibacterium acnes NCTC 737 after 48 hrs; format: functional; conditions: NCTC 737, 48 h; outline: as §1
Staphylococcus aureus [3] = assay: Antimicrobial activity against methicillin-resistant Staphylococcus aureus C3 after 24 hrs; format: functional; outline: as §1
Staphylococcus aureus [4] = assay: Antimicrobial activity against methicillin-resistant Staphylococcus aureus E1 after 24 hrs; format: functional; outline: as §1
Staphylococcus aureus [5] = assay: Antimicrobial activity against Staphylococcus aureus K1 after 24 hrs; format: functional; outline: as §1
Clostridioides difficile [6] = assay: Antimicrobial activity against Clostridium difficile O27 after 48 hrs; format: functional
Outline: (§2)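 Anaerobes incubated in an anaerobic cabinet for broth MIC determination. Drug-free incubations of the same organisms served as controls. Value is the minimum inhibitory concentration.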

Clostridioides difficile [7] = assay: Antimicrobial activity against Clostridium difficile Z229 after 48 hrs; format: functional; outline: as §2
Staphylococcus aureus [8] = assay: Antimicrobial activity against Staphylococcus aureus H1 after 24 hrs; format: functional; outline: as §1
Staphylococcus aureus [9] = assay: Antimicrobial activity against Staphylococcus aureus ATCC 6538 after 24 hrs; format: functional; conditions: ATCC 6538, 24 h; outline: as §1
Cutibacterium acnes [10] = assay: Antimicrobial activity against Propionibacterium acnes C5 after 48 hrs; format: functional; outline: as §1
[11] = test system: Staphylococcus epidermidis; assay: Antimicrobial activity against Staphylococcus epidermidis NCTC 11047 after 24 hrs; format: functional; conditions: NCTC 11047, 24 h; outline: as §1
Clostridioides difficile [12] = assay: Antimicrobial activity against Clostridium difficile NCTC 11204 after 48 hrs; format: functional; conditions: NCTC 11204, 48 h; outline: as §2
[13] = test system: Staphylococcus epidermidis; assay: Antimicrobial activity against Staphylococcus epidermidis 4 after 24 hrs; format: functional; outline: as §1
[14] = test system: Staphylococcus epidermidis; assay: Antimicrobial activity against Staphylococcus epidermidis 9 after 24 hrs; format: functional; outline: as §1
Clostridioides difficile [15] = assay: Antimicrobial activity against Clostridium difficile Z162 after 48 hrs; format: functional; outline: as §2
Cutibacterium acnes [16] = assay: Antimicrobial activity against Propionibacterium acnes B5 after 48 hrs; format: functional; outline: as §2
Cutibacterium acnes [17] = assay: Antimicrobial activity against Propionibacterium acnes C3 after 48 hrs; format: functional; outline: as §1
Streptococcus pyogenes = assay: Antimicrobial activity against Streptococcus pyogenes; format: functional, organism-based
Bacillus subtilis = assay: Antimicrobial activity against Bacillus subtilis; format: functional, organism-based
[18] = test system: Trichophyton mentagrophytes; assay: Antimicrobial activity against Trichophyton mentagrophytes; format: functional, organism-based
Candida albicans = assay: Antimicrobial activity against Candida albicans; format: functional, organism-based
Staphylococcus aureus [19] = assay: Antimicrobial activity against Micrococcus pyogenes; format: functional, organism-based
Escherichia coli = assay: Antimicrobial activity against Escherichia coli; format: functional, organism-based

Compound | MIC (Staphylococcus aureus [1]) [µg/mL] | MIC (Cutibacterium acnes [2]) [µg/mL] | MIC (Staphylococcus aureus [3]) [µg/mL] | MIC (Staphylococcus aureus [4]) [µg/mL] | MIC (Staphylococcus aureus [5]) [µg/mL] | MIC (Clostridioides difficile [6]) [µg/mL] | MIC (Clostridioides difficile [7]) [µg/mL] | MIC (Staphylococcus aureus [8]) [µg/mL] | MIC (Staphylococcus aureus [9]) [µg/mL] | MIC (Cutibacterium acnes [10]) [µg/mL] | MIC [11] [µg/mL] | MIC (Clostridioides difficile [12]) [µg/mL] | MIC [13] [µg/mL] | MIC [14] [µg/mL] | MIC (Clostridioides difficile [15]) [µg/mL] | MIC (Cutibacterium acnes [16]) [µg/mL] | MIC (Cutibacterium acnes [17]) [µg/mL] | also measured
CNC(=S)N/N=C/C=C/c1ccc([N+](=O)[O-])o1 | 64 (≈ 252 µM) | 16 (≈ 62.9 µM) | 64 (≈ 252 µM) | 64 (≈ 252 µM) | > 256 | 32 (≈ 126 µM) | 16 (≈ 62.9 µM) | 16 (≈ 62.9 µM) | 32 (≈ 126 µM) | 64 (≈ 252 µM) | 32 (≈ 126 µM) | 64 (≈ 252 µM) | 32 (≈ 126 µM) | 64 (≈ 252 µM) | 32 (≈ 126 µM) | 1 (≈ 3.93 µM) | 1 (≈ 3.93 µM) | 
CCNC(=S)N/N=C/C=C/c1ccco1 | > 256 | 16 (≈ 71.7 µM) | > 256 | > 256 | > 256 | 64 (≈ 287 µM) | 64 (≈ 287 µM) | > 256 | > 256 | 32 (≈ 143 µM) | > 256 | > 256 | > 256 | > 256 | > 256 | > 256 | 32 (≈ 143 µM) | 
CNC(=S)N/N=C/C=C/c1ccco1 | > 256 | 32 (≈ 153 µM) | > 256 | > 256 | > 256 | 64 (≈ 306 µM) | 128 (≈ 612 µM) | > 256 | > 256 | 1 (≈ 4.78 µM) | > 256 | > 256 | 128 (≈ 612 µM) | > 256 | > 256 | 32 (≈ 153 µM) | 16 (≈ 76.5 µM) | 
CC(C)(C)NC(=S)N/N=C/c1ccc([N+](=O)[O-])o1 | > 256 | 64 (≈ 237 µM) | > 256 | > 256 | 64 (≈ 237 µM) | > 256 | 16 (≈ 59.2 µM) | > 256 | 64 (≈ 237 µM) | 16 (≈ 59.2 µM) | 128 (≈ 474 µM) | 128 (≈ 474 µM) | > 256 | > 256 | 128 (≈ 474 µM) | 32 (≈ 118 µM) | 16 (≈ 59.2 µM) | 
CC(C)(C)NC(=S)N/N=C/C=C/c1ccco1 | > 256 | 64 (≈ 255 µM) | > 256 | > 256 | > 256 | 64 (≈ 255 µM) | 64 (≈ 255 µM) | > 256 | > 256 | 1 (≈ 3.98 µM) | > 256 | > 256 | > 256 | > 256 | > 256 | 64 (≈ 255 µM) | 4 (≈ 15.9 µM) | 
CCNC(=S)N/N=C/c1ccc([N+](=O)[O-])o1 | 64 (≈ 264 µM) | 16 (≈ 66 µM) | 64 (≈ 264 µM) | 64 (≈ 264 µM) | 64 (≈ 264 µM) | 64 (≈ 264 µM) | 8 (≈ 33 µM) | 16 (≈ 66 µM) | 32 (≈ 132 µM) | 32 (≈ 132 µM) | 32 (≈ 132 µM) | 64 (≈ 264 µM) | 32 (≈ 132 µM) | 64 (≈ 264 µM) | 128 (≈ 528 µM) | 32 (≈ 132 µM) | 2 (≈ 8.26 µM) | Activity (Streptococcus pyogenes): Active; Activity (Bacillus subtilis): Active; Activity [18]: Active; Activity (Candida albicans): Active; Activity (Staphylococcus aureus [19]): Active; Activity (Escherichia coli): Active
CC(C)NC(=S)N/N=C/C=C/c1ccco1 | > 256 | 32 (≈ 135 µM) | > 256 | > 256 | > 256 | 64 (≈ 270 µM) | 128 (≈ 539 µM) | > 256 | > 256 | 64 (≈ 270 µM) | > 256 | > 256 | > 256 | > 256 | > 256 | > 256 | 1 (≈ 4.21 µM) | 
CNC(=S)N/N=C/c1ccc([N+](=O)[O-])o1 | 64 (≈ 280 µM) | 16 (≈ 70.1 µM) | > 256 | 64 (≈ 280 µM) | 128 (≈ 561 µM) | 64 (≈ 280 µM) | 64 (≈ 280 µM) | 64 (≈ 280 µM) | 64 (≈ 280 µM) | 64 (≈ 280 µM) | 16 (≈ 70.1 µM) | > 256 | 32 (≈ 140 µM) | 128 (≈ 561 µM) | > 256 | 64 (≈ 280 µM) | 16 (≈ 70.1 µM) | 
CN[C@H](CC(C)C)C(=O)N[C@H]1C(=O)N[C@@H](CC(N)=O)C(=O)N[C@H]2C(=O)N[C@H]3C(=O)N[C@H](C(=O)N[C@H](C(=O)O)c4cc(O)cc(O)c4-c4cc3ccc4O)[C@H](O)c3ccc(c(Cl)c3)Oc3cc2cc(c3O[C@@H]2O[C@H](CO)[C@@H](O)[C@H](O)[C@H]2O[C@H]2C[C@](C)(N)[C@H](O)[C@H](C)O2)Oc2ccc(cc2Cl)[C@H]1O [VANCOMYCIN] |  | 0.5 (≈ 0.345 µM) |  |  |  | 0.75 (≈ 0.518 µM) |  |  | 1.5 (≈ 1.04 µM) |  |  | 0.5 (≈ 0.345 µM) |  |  |  |  |  | 
CC(C)NC(=S)N/N=C/c1ccc([N+](=O)[O-])o1 | > 256 | 64 (≈ 250 µM) | > 256 | > 256 | > 256 | 64 (≈ 250 µM) | 128 (≈ 499 µM) | 128 (≈ 499 µM) | 64 (≈ 250 µM) | 64 (≈ 250 µM) | 64 (≈ 250 µM) | > 256 | > 256 | > 256 | > 256 | > 256 | 32 (≈ 125 µM) | 
CC(C)(C)NC(=S)N/N=C/C=C/c1ccc([N+](=O)[O-])o1 | > 256 | 16 (≈ 54 µM) | > 256 | > 256 | 32 (≈ 108 µM) | 64 (≈ 216 µM) | 64 (≈ 216 µM) | 64 (≈ 216 µM) | > 256 | 16 (≈ 54 µM) | > 256 | > 256 | > 256 | > 256 | 128 (≈ 432 µM) | 32 (≈ 108 µM) | 8 (≈ 27 µM) | 
CC(C)NC(=S)N/N=C/C=C/c1ccc([N+](=O)[O-])o1 | > 256 | 32 (≈ 113 µM) | > 256 | > 256 | > 256 | 64 (≈ 227 µM) | 64 (≈ 227 µM) | 256 (≈ 907 µM) | > 256 | 64 (≈ 227 µM) | 64 (≈ 227 µM) | > 256 | 64 (≈ 227 µM) | > 256 | > 256 | 32 (≈ 113 µM) | 32 (≈ 113 µM) | 
